Each block holds one compound with its values, some of them ahead of it. No end group written: not given here.
Experiments:
human NK1 receptor [1] = biological target: T1, human NK1 receptor (Homo sapiens, UniProt P25103); experiment: NK1R antagonist block of SP‐induced Ca2+ mobilization in HEK‐NK1R cells; format: cell-based; conditions: antagonist 100 nM, 2 min pre‐incubation; n = 5
How it was run: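 HEK-293 cells stably expressing human NK1R, grown in IMDM/10% FBS with hygromycin. Loaded with 4 μM Fura-2 AM (60–90 min, 37°C), 100 000 cells/well. After a 30-s baseline, antagonist or DMSO vehicle is added for 2 min, then the stimulus. Ratiometric Ca2+ (340/380 nm) is read over 4 min at 37°C. Paired t-test.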

LAD2 human mast cells [2] = conditions: cited from earlier work
LAD2 human mast cells [3] = conditions: cited from earlier work; remark: listed apart in the source
MRGPRX2 = biological target: T2, MRGPRX2 (Homo sapiens, UniProt Q96LB1); experiment: Antagonism of SP activation of MRGPRX2; format: cell-based; conditions: pilot studies, results not shown
T2 sequence (Q96LB1 1-330): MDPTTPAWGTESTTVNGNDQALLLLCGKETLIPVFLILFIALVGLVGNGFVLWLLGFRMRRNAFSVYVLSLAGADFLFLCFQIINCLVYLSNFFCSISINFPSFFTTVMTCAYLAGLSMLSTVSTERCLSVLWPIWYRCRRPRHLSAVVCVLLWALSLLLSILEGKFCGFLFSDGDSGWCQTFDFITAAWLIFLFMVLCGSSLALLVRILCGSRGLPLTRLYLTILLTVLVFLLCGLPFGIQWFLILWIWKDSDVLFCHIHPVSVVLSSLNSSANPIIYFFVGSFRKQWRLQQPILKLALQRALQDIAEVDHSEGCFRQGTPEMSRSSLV

LAD2 human mast cells [4] = experiment: Ca2+ mobilization in LAD2 cells; format: cell-based; conditions: Fura‐2
How it was run: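 IgE-sensitized LAD2 cells (JW8 conditioned medium, 48 h), wild-type or MRGPRX2-knockdown, washed in HANKS buffer with 1 mM probenecid. Loaded with 2 μM Fura-2 AM for 60–90 min at 37°C, then plated at 60 000 cells/well. Test compound is injected after a 30-s baseline and the 340/380 nm ratio (510 nm emission) is recorded for 6 min at 37°C. Peak ratios are taken across a concentration range.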

LAD2 human mast cells [5] = experiment: CCL2 release by LAD2 mast cells; format: cell-based; conditions: 24 h
human NK1 receptor [6] = biological target: T1, human NK1 receptor; experiment: Ca2+ mobilization in HEK‐NK1R cells; format: cell-based; conditions: even at high concentrations
LAD2 human mast cells [7] = experiment: LAD2 cell degranulation; format: cell-based; conditions: β‐hexosaminidase release
How it was run: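 IgE-sensitized LAD2 cells (wild-type or MRGPRX2-knockdown) in HANKS buffer pH 7.4, 35 000 cells/well, exposed to a concentration range for 30 min at 37°C. Supernatant is incubated with 4 mM p-NAG (pH 4.5) for 90 min at 37°C, quenched with glycine pH 10.7, and read at 405 nm. Release is expressed as % of Triton X-100 (0.1%) lysate total, minus spontaneous release.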

T1 sequence (P25103 whole entry): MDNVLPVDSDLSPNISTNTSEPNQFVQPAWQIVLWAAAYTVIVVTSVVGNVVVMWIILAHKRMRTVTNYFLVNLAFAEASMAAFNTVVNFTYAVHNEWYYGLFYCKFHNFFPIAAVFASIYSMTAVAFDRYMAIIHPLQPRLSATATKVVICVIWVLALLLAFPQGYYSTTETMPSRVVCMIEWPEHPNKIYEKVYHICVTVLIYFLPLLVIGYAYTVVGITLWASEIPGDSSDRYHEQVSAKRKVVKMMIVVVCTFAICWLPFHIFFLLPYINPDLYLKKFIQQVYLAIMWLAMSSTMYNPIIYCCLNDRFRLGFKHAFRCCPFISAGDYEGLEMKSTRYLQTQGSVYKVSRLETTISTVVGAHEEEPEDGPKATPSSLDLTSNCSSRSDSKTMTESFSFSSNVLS

effect of antagonist pretreatment on SP responses in HEK‐NK1R cells (human NK1 receptor [1]): effectively blocked SP responses
Compound: COc1ccc(-n2nnnc2C(F)(F)F)cc1CN[C@H]1CCCN[C@H]1c1ccccc1 [GR205171, vofopitant]

Compound: C=CC[N+]1([C@H]2C[C@H]3[C@@H]4CC[C@H]5C[C@H](O)[C@@H](N6CCOCC6)C[C@]5(C)[C@H]4CC[C@]3(C)[C@H]2OC(C)=O)CCCC1 [rocuronium]
degranulation in LAD2 cells, in words (LAD2 human mast cells [2]): without triggering concomitant degranulation
Ca^2+ mobilization in LAD2 cells, in words (LAD2 human mast cells [3]): shows a mobilization of Ca^2+

activation of NK1R (Ca^2+ mobilization), in words (human NK1 receptor [6]): failed to induce significant activation
Compound: SP(1–7)‐COOH: C‐terminally truncated in vivo metabolite of SP, residues 1–7, free acid (RPKPQQF-OH; UniProt P20366 58-64, looked up, fragment)
antagonism of SP activation of MRGPRX2 (MRGPRX2): not been able to demonstrate any antagonism
LAD2 Ca^2+ mobilization, in words (LAD2 human mast cells [4]): failed to produce cellular activation
CCL2 cytokine release from LAD2 cells, in words (LAD2 human mast cells [5]): minimal and comparable to spontaneous release
LAD2 degranulation, in words (LAD2 human mast cells [7]): failed to produce cellular activation

— paper PMC9337217 (Pharmacology Research & Perspectives, 2022)
